Compound activity as filed in PubChem.
beta cell repl: induces beta-cell replication in MIN6 cells | MIN6 cells proliferation, ATPlite luminescence, 48 h; cells starved in 0.2% serum; 100% = growth in 10% serum | proliferation, % at 10 µM | 0.29% of 330,000 active | AID 2380;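 active = compounds whose signal lies at least 3.5 SD above the mean of all wells on their plate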
CendR NRP1 mod: modulators of CendR peptide binding to human neuropilin-1 | O14786 | FAM-RPARPAR peptide binding to NRP-1, fluorescence polarization | inhibition, % at 25 µM | 0.85% of 360,000 active;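 active = inhibition or corrected inhibition above about 18%, plus a signal ratio from 0.5 to 1.5, limit read from the data, passing the limit was not always enough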
Myeloid diff 2: compounds promoting myeloid differentiation | ER-HoxA9 myeloid progenitors, lysozyme-GFP differentiation, flow cytometry | calls only at 10 µM | 1% of 360,000 active;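 active = normalized GFP-positive differentiation at or above the plate's own cutoff, the solvent-only control mean plus 3 SD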;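 note: cells exposed to compound for four days before flow analysis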
SENP1 FRET inh: inhibitors of human SENP1 SUMO protease catalytic domain; recombinant SENP1 catalytic domain, CyPet-SUMO1-YPet FRET cleavage; inhibition, % at 10 µM; Q9P0U3; 0.21% of 360,000 active;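 active = inhibition at least 30% at 10 µM, raw YFP signal under a set limit, fluorescence ratio 0.5 to 1.5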
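Compound: 10 µM single point, 0.5% DMSO; Test system: hSENP1 catalytic domain, recombinant; Timing: 50 min reaction at room temperature; Technique: FRET, CFP and YFP emission; Control set: no-enzyme wells low, DMSO-plus-enzyme wells high control.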
MT1-MMP act inh: blocks activation of human MT1-MMP; HT1080 RFP-PRO-GFP cells, GFP/RFP ratio fluorescence, overnight; percent of plate control window, DMSO zero; GFP/RFP ratio change, % at 20 µM; 0.061% of 360,000 active; AID 651647;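 active = GFP/RFP ratio change of at least 30% with cell ATP level not reduced by more than half and red fluorescence within 50% of control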
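Assay system: HT1080 RFP-PRO-GFP cells | Dosing: 20 µM single dose, 1% DMSO | Incubation: Cells overnight before dosing, compound overnight, 37 °C, 5% CO2 | Evaluation: GFP/RFP fluorescence ratio | Control set: DMSO-only wells and HT1080 RFP-L50D-GFP cell wells as references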
DAGLB inh: diacylglycerol lipase beta (human) inhibition. Q8NCG7. HEK293T DAGLB membrane lysate, EnzChek fluorogenic substrate. inhibition, % at 5.17 µM. 0.059% of 340,000 active. AID 504411; in the data active = inhibition above about 34%
Target sequence (Q8NCG7 whole entry, looked up): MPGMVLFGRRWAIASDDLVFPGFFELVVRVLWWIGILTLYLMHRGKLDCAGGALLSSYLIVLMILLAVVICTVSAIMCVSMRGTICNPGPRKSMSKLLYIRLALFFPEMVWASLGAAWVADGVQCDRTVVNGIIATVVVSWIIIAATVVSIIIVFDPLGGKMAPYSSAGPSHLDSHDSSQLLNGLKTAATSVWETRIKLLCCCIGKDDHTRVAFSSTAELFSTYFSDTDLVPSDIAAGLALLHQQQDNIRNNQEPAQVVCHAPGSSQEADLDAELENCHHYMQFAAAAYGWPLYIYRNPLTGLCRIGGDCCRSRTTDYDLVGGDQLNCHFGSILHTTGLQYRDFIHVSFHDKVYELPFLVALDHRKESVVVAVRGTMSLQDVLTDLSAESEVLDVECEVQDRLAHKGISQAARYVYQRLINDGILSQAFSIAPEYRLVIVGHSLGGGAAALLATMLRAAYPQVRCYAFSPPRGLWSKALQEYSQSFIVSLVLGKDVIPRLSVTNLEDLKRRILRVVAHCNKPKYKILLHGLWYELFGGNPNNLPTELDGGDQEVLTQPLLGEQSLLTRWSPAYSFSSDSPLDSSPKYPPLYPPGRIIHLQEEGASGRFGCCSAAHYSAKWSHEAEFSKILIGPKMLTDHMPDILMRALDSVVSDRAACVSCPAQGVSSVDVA
Myeloid diff: promotes myeloid progenitor differentiation; 2% of 2,300 active; AID 651706; calls only; ER-HoxA9 myeloid progenitors, GFP/Mac1 double-positive flow; shares compounds with Myeloid diff 2;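 active = share of green or green-and-red cells above 9 and 9% in run 1 or 4 and 3% in run 2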
GFP autofluor: flagged as fluorescent in myeloid differentiation counter-screen; shares compounds with Myeloid diff 2; ER-HoxA9 myeloid progenitors, no estrogen, GFP autofluorescence flow cytometry; vehicle wells 0%, positive control 100%; fluorescence response, % (no concentration beside the values); 7.4% of 2,300 active; AID 651707;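 active = over 5% cells positive for green fluorescent reporter, or over 2% positive for both it and APC stain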
Hits are given with their value; 0 = inactive; - = not tested or not shown; + = active, no number. Only some compounds are listed: those with a hit (about 2.4% of all), similar ones and a draw of the others.

SMILES	beta cell repl	CendR NRP1 mod	Myeloid diff 2	SENP1 FRET inh	MT1-MMP act inh	DAGLB inh	Myeloid diff	GFP autofluor
COc1ccc(CN=CC2=C(O)CNC2=O)cc1OC	0	0	0	0	0	0	0	0
c1ccc(COc2ccc(-c3cc4nc(NCCCn5ccnc5)ccn4n3)cc2)cc1	-	0	0	0	0	-	0	0
COc1cccc(CNC(=O)CCC2CCCN(C(=O)c3cccc(Cl)c3)C2)c1 (stereo unspecified)	0	0	0	0	0	0	-	-
CCCC(=O)Nc1cc(-c2nc3ncccc3o2)ccc1C	0	0	-	0	0	0	0	0
CC(C)(C)C(=O)N1CCN(c2nc3ccccc3s2)CC1	0	0	0	0	0	0	-	-
Cn1c(=O)c2c(nc(CN3CCN(Cc4ccccc4)CC3)n2Cc2cccc(Cl)c2)n(C)c1=O	0	0	0	0	0	0	-	-
CCc1nonc1NC(=O)COc1ccc(Cl)c(C)c1	0	0	0	0	0	0	0	0
CN1/C(=C\C=C(C#N)C#N)C(C)(C)c2ccccc21	0	0	0	0	0	0	-	-
NNC(=O)c1ccc(COc2ccc(Br)cc2)o1	0	0	0	0	0	0	0	0
Cc1ccc(CNC(=O)/C=C/c2ccc(S(=O)(=O)N3CCOCC3)cc2)cc1	0	0	0	0	0	0	-	-
NNC(=O)c1ccc(N2CCc3ccccc32)c([N+](=O)[O-])c1	0	0	0	0	0	0	-	-
CCn1c2ccccc2c2cc(N=C3SC(CC(=O)Nc4ccccc4OC)C(=O)N3C)ccc21 (stereo unspecified)	0	0	+	0	0	0	0	0
CC(=O)c1cccc(Nc2ccc(Br)cc2)c1	-	0	0	0	0	-	-	-
N=C1C(c2nc3ccccc3s2)=C(O)CN1Cc1ccco1	0	0	+	0	0	0	0	0
O=S(=O)(O)c1cc(O)c2ccc(Nc3ccccc3)cc2c1	-	0	0	0	0	0	-	-
CN(C)c1ccc(S(=O)(=O)NCC(=O)N2CCN(c3ccccc3)CC2)cc1[N+](=O)[O-]	0	0	+	0	0	0	0	0
O=C(NCc1ccco1)c1ccc2c(c1)N(Cc1ccc(Cl)cc1)CCS2	0	0	0	0	0	0	-	-
Clc1cccc(-c2cc3nc4c(c(NCc5ccco5)n3n2)CCCC4)c1	0	0	+	0	0	0	0	0
Cc1cc(NC(=O)CN2CCC(n3nnc4cc(C(F)(F)F)ccc43)CC2)no1	0	0	+	0	0	0	0	0
Cc1ccc(S(=O)(=O)N2CCCCC2)cc1NC(=O)COC(=O)c1ccc2c(c1)OCO2	0	0	0	0	0	0	-	-
Cc1nc(C)c(-c2nnc(-c3ccccc3Cl)o2)cc1C(=O)NN	0	0	0	0	0	0	-	-
CC(=O)Nc1ccc(S(=O)(=O)NCCc2ccc3c(c2)OCCO3)cc1	-	0	0	0	0	0	-	-
CC(NC(=O)c1ccc(C(F)(F)F)cc1)C(c1ccccc1)N1CCOCC1 (stereo unspecified)	0	0	0	0	0	0	-	-
Cc1csc(=O)n1CC(=O)OCC(=O)Nc1ccc(C(N)=O)cc1	0	0	0	0	0	0	-	-
O=C(CCNS(=O)(=O)c1ccc2c(c1)CCC(=O)N2)NCc1ccc2c(c1)OCO2	0	0	0	0	0	0	0	0
CCS(=O)(=O)NCc1ccc2c(c1)cc(C)n2C	0	0	0	0	0	0	-	-
O=C(Nc1cccc2ccccc12)/C(=C\c1cccc([N+](=O)[O-])c1)NC(=O)c1cccs1	0	0	+	0	0	0	0	0
CCOC(=O)C1=C(C)N=c2s/c(=C\c3cccc(OCC(=O)O)c3)c(=O)n2C1c1ccccc1OC (stereo unspecified)	0	0	0	0	0	0	-	-
COc1ccc(N2C(=O)C3C4C=CC(CC4)C3C2=O)c([N+](=O)[O-])c1 (stereo unspecified)	0	0	0	0	0	0	-	-
